In the library only some 2.4% were active in any assay of this set; here they are far more common.
SUMO1-SIM PPI = SUMO1-SIM interaction modulation | P63165 | SUMO1 binding to a labelled peptide, TR-FRET, 1 h | AID 602429 | inhibition, % at 20 µM | 0.33% of 360,000 active; in the data active = inhibition above about 37%
Target sequence (P63165 whole entry, looked up): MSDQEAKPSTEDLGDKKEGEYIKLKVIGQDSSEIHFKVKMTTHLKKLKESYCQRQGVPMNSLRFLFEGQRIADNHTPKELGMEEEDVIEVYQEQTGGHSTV
LMPTP block = blocks human LMPTP phosphatase; recombinant LMPTP-A, OMFP fluorogenic substrate, fluorescence intensity; inhibition, % at 20 µM; 0.22% of 360,000 active;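 active = compounds that cut the enzyme signal by at least half of the control window in the single-dose screen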;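 note: plate controls were DMSO wells with enzyme plus substrate for no effect and substrate without enzyme for full effect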
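Material: LMPTP-A; amount: 0.625 nM enzyme; doses: single 20 µM dose; times: reaction 50 min, room temperature, dark; technique: fluorescence intensity of OMFP turnover product; benchmarks: no-enzyme and uninhibited controls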
DNMT1 block = blocks human DNA methyltransferase DNMT1; P26358; DNMT1 molecular beacon, Hinp1I cleavage, fluorescence; inhibition (reported as % activation of signal), % at 10 µM; 0.83% of 360,000 active; in the data active = inhibition above about 50%
STEP block = inhibitors of human striatal-enriched phosphatase STEP. recombinant STEP, OMFP fluorogenic substrate, fluorescence. inhibition, % at 20 µM. 0.25% of 360,000 active. AID 588621;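 active = inhibition at 20 µM, scaled per plate between control wells, above about 37%, limit read from the data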;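 note: 0% = DMSO with enzyme and substrate and 100% = substrate only without enzyme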
Target sequence (P54829 whole entry, looked up): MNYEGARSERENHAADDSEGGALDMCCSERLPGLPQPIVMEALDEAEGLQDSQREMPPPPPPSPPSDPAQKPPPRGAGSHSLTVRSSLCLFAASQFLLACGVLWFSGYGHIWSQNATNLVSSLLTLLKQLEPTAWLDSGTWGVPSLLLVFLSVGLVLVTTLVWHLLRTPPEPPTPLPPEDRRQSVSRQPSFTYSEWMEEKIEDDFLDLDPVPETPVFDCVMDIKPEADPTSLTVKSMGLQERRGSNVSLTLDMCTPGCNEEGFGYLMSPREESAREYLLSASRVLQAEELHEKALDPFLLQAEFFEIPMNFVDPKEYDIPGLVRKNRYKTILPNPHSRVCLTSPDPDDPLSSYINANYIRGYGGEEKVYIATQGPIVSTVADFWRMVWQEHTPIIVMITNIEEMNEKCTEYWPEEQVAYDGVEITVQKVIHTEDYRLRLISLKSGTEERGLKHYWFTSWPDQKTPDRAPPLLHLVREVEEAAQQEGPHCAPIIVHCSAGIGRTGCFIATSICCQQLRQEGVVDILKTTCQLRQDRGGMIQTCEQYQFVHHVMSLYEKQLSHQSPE
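Test system: STEP tyrosine phosphatase / Reagent: OMFP at 25 µM / Doses: 20 µM, 1% DMSO / Read-out: percent inhibition scaled to no-enzyme and uninhibited-enzyme controls, plate-pattern corrected / Detection: FITC-channel fluorescence of OMFP product / Medium: Bis-Tris buffer pH 6.0, 2.5 mM DTT, 0.005% Tween 20 / Schedule: 20 min at room temperature, dark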
Scp-1 inhibitor = inhibitors of human Scp-1 phosphatase. 0.88% of 340,000 active. inhibition, % at 20 µM. AID 493091. Recombinant Scp1, phosphopeptide, malachite green phosphate absorbance;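 active = inhibition above about 50% at 20 µM, limit read from the data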;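 note: plate controls were DMSO wells with enzyme for no effect and wells lacking enzyme for full effect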
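Material: truncated SCP-1 phosphatase (76-261aa) / Buffer or medium: 50 mM Tris acetate pH 5.5, 0.005% Tween-20, 10 mM MgCl2 / Compound dosing: one concentration, 20 µM, with 1.0% DMSO / Incubation: 45 min room-temperature reaction, 5 min colour, 30 min stabiliser / Detection: colorimetric free-phosphate detection, absorbance 630 nm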
NadD inh = inhibitors of Staphylococcus aureus NadD; purified NadD enzyme, colorimetric absorbance read-out; inhibition, % at 20 µM; 0.78% of 360,000 active; in the data active = inhibition above about 26%
Scp-1 conf = confirmation of human Scp-1 phosphatase inhibitors. 61% of 2,500 active. shares compounds with Scp-1 inhibitor. inhibition, % at 20 µM. recombinant SCP-1 catalytic domain, phosphate release, malachite green absorbance. AID 540281;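 note: plate controls were DMSO with enzyme for no effect and buffer wells lacking enzyme for full effect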
MG interference = interferes with malachite green readout, flagging false Scp-1 hits; shares compounds with Scp-1 inhibitor; Colorimetric interference counterscreen, malachite green absorbance 630 nm; apparent inhibition (interference), % at 20 µM; 2,500 tested, under 10 active; AID 540313;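 note: compounds added after enzyme reaction finished so only phosphate colour detection is probed; plate controls were DMSO wells with completed Scp-1 reaction for no effect and substrate wells lacking enzyme for full effect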
Scp-1 Tm shift = validation of human Scp-1 inhibitors by thermal shift binding; Recombinant SCP1, Sypro Orange thermal shift Tm; shares compounds with Scp-1 inhibitor; 25% of 1,500 active; thermal shift relative to vanadate control, % at 40 µM;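 active = substances whose mean melting-temperature shift, as a percentage of the reference inhibitor's shift, reaches about 5.3%, limit read from the data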;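 note: 0% = Tm of DMSO wells and 100% = Tm with sodium orthovanadate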
* marks the source's active call; other numbers are inactive results; x = no result shown.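 Rule for the calls, unless noted: active = inhibition of at least 30% at 20 µM; inactive = the rest.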

SMILES	SUMO1-SIM PPI	LMPTP block	DNMT1 block	STEP block	Scp-1 inhibitor	NadD inh	Scp-1 conf	MG interference	Scp-1 Tm shift
CCCS(=O)(=O)NC(=O)C1(C)CCCN(C(=O)c2ccccc2F)C1 (stereo not given)	-3	-1	2	0	x	7	x	x	x
C/C(=N/NS(=O)(=O)c1ccccc1)c1ccc(NC(=O)C2CC2)cc1	-3	-1	-4	0	-1	-3	x	x	x
Cc1nc(COC(=O)c2ccc(CO)cc2)cs1	-2	-2	0	0	0	-4	x	x	x
CCOC(=O)C1CCCN(C(=O)c2cc(F)cc(F)c2)CC1 (stereo not given)	-4	-2	0	-2	x	-4	x	x	x
CCOc1ccc(/C=C2\SC(=S)N(CCC(=O)Nc3ccccc3C(=O)O)C2=O)cc1	8	3	1	3	64*	20	44*	-18	18*
O=C(N/N=C/C(Cl)=C/c1ccc([N+](=O)[O-])cc1)C(=O)Nc1ccc(C(=O)O)cc1	3	22	46	34	85*	4	62*	-16	-3
C=C(C)C(=O)Nc1cccc(C2=NOC3(C2)C[C@H](C(N)=O)N(C(=O)/C=C/C)C3)c1 (stereo not given in full)	60*	1	99*	1	66*	-2	57*	-13	-30
CCn1c(SCC(=O)Nc2ccccc2C)nnc1-c1ccccc1O	3	-1	-1	-2	0	-2	x	x	x
O=C1NC(Cc2ccc(O)cc2)c2nc3ccc(Br)cc3c(=O)n2-c2ncccc21 (stereo not given)	8	-2	1	-2	x	7	x	x	x
CCCCn1c(-c2ccco2)nc2oc3ccccc3c(=O)c2c1=O	-23	0	0	-4	62*	4	1	-11	x
Cc1ccc(NC(=O)CCCCCC2NC(=O)NC2C)cc1 (stereo not given)	2	0	0	1	-3	0	11	4	x
Cc1cc(=O)[nH]c(SCC(=O)Nc2ccc(S(N)(=O)=O)cc2)n1	9	1	27	2	51*	-1	48*	-19	4
CCCOCC(O)CCc1n[nH]c(=S)n1-c1ccccc1 (stereo not given)	-2	1	8	-1	60*	1	-7	-6	x
O=S(=O)(NCCCNS(=O)(=O)c1c(F)cccc1F)c1ccc2c(c1)OCCO2	6	1	1	-3	-8	-1	x	x	x
O=C(NCC1([N+](=O)[O-])CN(C(=O)c2ccccc2)CN(C(=O)c2ccccc2)C1)c1ccccc1	-3	-2	-4	-3	-7	-7	x	x	x
O=C(O)c1ccc(COc2ccccc2/C=C2\NC(=O)N(Cc3ccc(F)cc3)C2=O)cc1	-10	1	3	2	63*	3	66*	-10	3
CCC1CCCCN1C(=O)COC(=O)c1cc(=O)[nH]c2ccccc12 (stereo not given)	-33	0	-4	-2	-2	1	x	x	x
Cc1cccc(C)c1OCC(=O)Nc1cccc(-c2nnc(-c3ccccc3)o2)c1	3	1	-5	3	-8	4	x	x	x
COc1ccc(CC(=O)NCC2CCCN(Cc3ccc(F)cc3F)C2)cc1 (stereo not given)	2	-3	0	-2	-5	3	x	x	x
C=C(C)C(=O)N1CC2(CC(c3cccc(NC(=O)/C=C\C=C/C)c3)=NO2)C[C@H]1C(N)=O (stereo not given in full)	23	-3	-31	4	52*	-4	55*	-13	-11
C[C@@H](c1ccccc1)N1C[C@@H](COCc2ccccc2)Oc2cc(N3CC[C@@H](N(C)C)C3)ccc2S1(=O)=O	-47	-3	x	x	x	0	x	x	x
O=C(O)C(Cc1cn[nH]n1)=NO	-5	-1	1	2	57*	-5	-12	-11	x
Cc1ccc(CN2CC(C(=O)Nc3ncc(C)s3)CC2=O)cc1 (stereo not given)	0	-1	5	1	51*	1	2	-9	x
COc1ccc(NC(=O)C(C2CC2)n2c(=O)c(-c3ccccc3)nc3ccccc32)cc1 (stereo not given)	-12	1	x	x	x	x	x	x	x
CCOc1ccc(CCNC(=O)/C=C/c2ccco2)cc1OCC	-12	-2	4	1	67*	-1	-9	-21	x
SMILES	SUMO1-SIM PPI	LMPTP block	DNMT1 block	STEP block	Scp-1 inhibitor	NadD inh	Scp-1 conf	MG interference	Scp-1 Tm shift
O=[N+]([O-])c1cccc(-c2csc(N/N=C/c3cccc(O)c3)n2)c1	-8	5	36	6	72*	28	51*	-13	19*
Nc1ccc(C(=O)Nc2ccc(Nc3ccncc3)cc2)cc1	40	7	2	0	-14	-2	x	x	x
O=C1c2ccccc2C(=O)N1CCc1c(-c2ccccc2)[nH]c2ccccc12	-10	5	-8	0	-12	1	x	x	x
O=[N+]([O-])c1ccc2nc(-c3ccccc3)n(OCc3ccc(Cl)cc3)c2c1	1	4	14	6	59*	1	51*	-5	6.2*
CN(C)S(=O)(=O)c1ccc(Cl)c(NC(=O)COC(=O)/C=C/c2ccco2)c1	-3	6	26	6	69*	-1	46*	-13	-4
Nc1ccc(C(=O)Nc2ccc3c(O)cc(S(=O)(=O)O)cc3c2)cc1	20	21	12	3	53*	4	46*	-17	11*
O=C(O)c1ccc(-n2ncc3c2/C(=C\c2cccc([N+](=O)[O-])c2)CC3)cc1	9	19	1	5	64*	14	64*	-14	3
CCN(CC)C(=O)c1ccccc1NC(=O)c1ccccc1C	2	0	-3	-2	-3	-4	x	x	x
O=C(O)C[C@@H](O)C(=O)O	4	-1	2	1	-11	0	x	x	x
COc1ccc(-c2cc(C(=O)N/N=C(\C)c3cccnc3)c3ccccc3n2)c(OC)c1	-5	0	-1	-3	-2	12	x	x	x
Cc1cc(N)n(-c2ccc(C)c(C)c2)n1	-2	-1	-3	-2	-8	-4	x	x	x
Cc1cc(N2CCOCC2)ccc1/C=C1\NC(=O)N(CC(=O)Nc2ccc(F)cc2)C1=O	-14	1	-5	0	1	10	x	x	x
Cc1ccc(N2CC(C(=O)OCC(=O)Nc3ccc(Cl)cc3)CC2=O)cc1 (stereo not given)	20	0	3	-1	-1	-14	x	x	x
Cn1ncc(Cl)c1C(=O)N1CCN(c2ncccn2)CC1	-2	-2	3	-3	-1	1	x	x	x

Screening data (PubChem)
